In ChEMBL document CHEMBL4765386, “Discovery of tertiary amide derivatives incorporating benzothiazole moiety as anti-gastric cancer agents in vitro via inhibiting tubulin polymerization and activating the Hippo signaling pathway” (Eur J Med Chem, 2020):
pIC50: −log10 of the molar value.

Key:
[1] = system: MGC-803; assay: Antiproliferative activity against human MGC-803 cells assessed as reduction in cell viability incubated for 48 hrs by MTT assay; assay type: functional, cell-based; conditions: MGC-803, 48 h
Procedure, shortened: (§1)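 MTT assay. Compound added 24 h after seeding and left for 48 h. MTT was then added for 4 h at 37 °C, formazan dissolved in DMSO and absorbance read at 490 nm. IC50 calculated from three independent experiments.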

[2] = system: HCT-116; assay: Antiproliferative activity against human HCT-116 cells assessed as reduction in cell viability incubated for 48 hrs by MTT assay; assay type: functional, cell-based; conditions: HCT-116, 48 h
Procedure, shortened: as §1, with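 “assay. 5,000 cells per well in RPMI-1640 with 10% FBS and penicillin/streptomycin at 37 °C, 5% CO2.” for “assay.”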

[3] = system: PC-3; assay: Antiproliferative activity against human PC-3 cells assessed as reduction in cell viability incubated for 48 hrs by MTT assay; assay type: functional, cell-based; conditions: PC-3, 48 h
Procedure, shortened: as §1, with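 “assay. 5,000 cells per well in RPMI-1640 with 10% FBS and penicillin/streptomycin at 37 °C, 5% CO2.” for “assay.”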

[4] = Inhibition of tubulin (unknown origin); set-up: species or system Homo sapiens
[5] = system: MGC-803/PTX (Homo sapiens); assay: Cytotoxicity against human MGC-803/PTX cells assessed as reduction in cell viability at 15 nM incubated for 48 hrs by MTT assay relative to control

Row | SMILES | pIC50 [1] | pIC50 [2] | pIC50 [3] | pIC50 [4] | inhibition at 0.015 µM [5] [%]
1 | COc1cc(N(Cc2ccccc2)C(=O)CSc2nc3ccccc3s2)cc(OC)c1OC | 4.35 | 4.26 | 4.27 |  | 
2 | COc1ccc(CN(C(=O)CSc2nc3ccccc3s2)c2cc(OC)c(OC)c(OC)c2)cc1 | 6.79 | 6.37 | 5.07 |  | 
3 | COc1cc2c(c(OC)c1OC)-c1ccc(OC)c(=O)cc1[C@@H](NC(C)=O)CC2 [COLCHICINE] | 6.97 | 6.89 | 6.47 |  | 
4 | COc1cc(N(Cc2ccc(Br)cc2)C(=O)CSc2nc3ccccc3s2)cc(OC)c1OC | 4.32 | 4.20 | < 4.10 |  | 
5 | COc1cc(N2C(=O)[C@H](c3cccs3)[C@H]2c2cccc(N=[N+]=[N-])c2)cc(OC)c1OC |  |  |  | 5.65 | 
6 | COc1ccc2nc(SCC(=O)N(Cc3ccc(OC)c(O)c3)c3cc(OC)c(OC)c(OC)c3)sc2c1 | 7.15 | 6.45 | 5.39 |  | 
7 | COc1cc(N(Cc2ccc(C)cc2)C(=O)CSc2nc3ccccc3s2)cc(OC)c1OC | 4.27 | < 4.10 | < 4.10 |  | 
8 | COc1cc(N(Cc2ccc(F)cc2)C(=O)CSc2nc3ccccc3s2)cc(OC)c1OC | < 4.10 | 4.22 | 4.29 |  | 
9 | COc1cc(N(Cc2ccc(Cl)cc2)C(=O)CSc2nc3ccccc3s2)cc(OC)c1OC | < 4.10 | 4.22 | < 4.10 |  | 
10 | CC(=O)O[C@H]1C(=O)[C@@]2(C)[C@H]([C@H](OC(=O)c3ccccc3)[C@]3(O)C[C@H](OC(=O)[C@H](O)[C@@H](NC(=O)c4ccccc4)c4ccccc4)C(C)=C1C3(C)C)[C@]1(OC(C)=O)CO[C@@H]1C[C@@H]2O [PACLITAXEL] |  |  |  |  | < 15
11 | COc1ccc(/C=C\c2cc(OC)c(OC)c(OC)c2)cc1OP(=O)(O)O [FOSBRETABULIN] | 7.70 | 7.38 | 7.48 |  | 
12 | COc1ccc(CN(C(=O)CSc2nc3cc(Cl)ccc3s2)c2cc(OC)c(OC)c(OC)c2)cc1O | 7.07 | 6.37 | 4.95 |  | 
13 | COc1ccc(CN(C(=O)CSc2nc3cc(Br)ccc3s2)c2cc(OC)c(OC)c(OC)c2)cc1O | 6.43 | 5.47 | 5.09 |  | 
14 | COc1cc(CN(C(=O)CSc2nc3ccccc3s2)c2cc(OC)c(OC)c(OC)c2)cc(OC)c1OC | 4.34 | 4.19 | < 4.10 |  | 
15 | COc1ccc(CN(C(=O)CSc2nc3c(C)cccc3s2)c2cc(OC)c(OC)c(OC)c2)cc1O | 6.31 | 6.07 | 4.91 |  | 

Further lines, with some results ahead:

Row | pIC50 [1] | pIC50 [2] | pIC50 [3] | pIC50 [4] | SMILES | inhibition at 0.015 µM [5] [%]
16 | 4.47 | 4.47 | < 4.10 |  | COc1ccc(CN(C(=O)CSc2nc3ccccc3s2)c2cc(OC)c(OC)c(OC)c2)cc1OC | 
17 | 7.08 | 6.31 | 5.12 |  | COc1ccc(CN(C(=O)CSc2nc3ccccc3s2)c2cc(OC)c(OC)c(OC)c2)cc1N | 
18 | 5.20 | 4.77 | 4.46 |  | COc1ccc(CN(C(=O)CSc2nc3ccccc3s2)c2cc(OC)c(OC)c(OC)c2)cc1C | 
19 | 4.60 | < 4.10 | < 4.10 |  | COc1ccc(CN(C(=O)CSc2nc3ccccc3s2)c2cc(OC)c(OC)c(OC)c2)cc1C(F)(F)F | 
20 | 6.07 | 5.34 | 4.80 |  | COc1ccc(CN(C(=O)CSc2nc3ccccc3s2)c2cc(OC)c(OC)c(OC)c2)cc1Br | 
21 | 6.38 | 5.74 | 4.70 |  | COc1ccc(CN(C(=O)CSc2nc3ccccc3s2)c2cc(OC)c(OC)c(OC)c2)cc1F | 
22 | 6.17 | 5.89 | 4.58 |  | COc1ccc(CN(C(=O)CSc2nc3ccccc3s2)c2cc(OC)c(OC)c(OC)c2)cc1[N+](=O)[O-] | 
23 | 6.73 | 5.54 | 4.84 |  | COc1ccc(CN(C(=O)CSc2nc3ccccc3s2)c2cc(OC)c(OC)c(OC)c2)cc1N=[N+]=[N-] | 
